# Source: PubChem BioAssay
# This is a sample that favours compounds with a hit; in the whole collection about 2.6% have one here.
# 5HT1a ag: agonists of human 5-HT1a serotonin receptor. P08908. CHO 5-HT1a Ga15 NFAT-bla reporter, FRET ratio; 0% basal, 100% maximal reference agonist. activation, % at 10 µM. 65,000 compounds, 0.56% hits;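 active means activation above the screen-wide mean activation plus 3 SD, cut at about 19% in these data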;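 further: 0% = DMSO wells and 100% = 5-CT at EC100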
# HTR1E antagonist: blocks the human 5-HT1E serotonin receptor | P28566 | CHO 5-HT1E Ga15 NFAT-bla reporter, FRET, antagonist | inhibition, % at 6 µM | 65,000 compounds, 0.99% hits | AID 571;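 active means inhibition above a set limit, the mean inhibition across every tested compound plus 3 SD, cut at about 29% in these data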;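 further: signal is the 460 over 535 nm emission ratio of beta-lactamase substrate; 0% = agonist plus DMSO wells and 100% = wells without agonist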
# Target sequence (P28566 whole entry, looked up): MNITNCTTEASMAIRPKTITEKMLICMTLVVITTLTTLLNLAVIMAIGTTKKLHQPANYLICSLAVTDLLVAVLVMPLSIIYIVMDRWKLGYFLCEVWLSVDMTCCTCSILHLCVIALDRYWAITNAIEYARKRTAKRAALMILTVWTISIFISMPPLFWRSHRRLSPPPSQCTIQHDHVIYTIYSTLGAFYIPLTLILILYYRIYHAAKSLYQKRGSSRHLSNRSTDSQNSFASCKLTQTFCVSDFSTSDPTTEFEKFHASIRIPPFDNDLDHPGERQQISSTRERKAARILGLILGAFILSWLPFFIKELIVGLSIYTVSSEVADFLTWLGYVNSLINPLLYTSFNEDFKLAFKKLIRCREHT
# S1P3 ag: activates the human S1P3 receptor. Q99500. S1P3 NFAT-BLA reporter cells, agonism, FRET ratio; relative to 1 µM S1P, basal subtracted. activation, % at 4.5 µM. 60,000 compounds, 0.1% hits. AID 373;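 active means activation above the screen-wide mean plus 3 SD, cut at about 4.5% in these data, passing the limit was not always enough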
#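 material = human S1P3 NFAT-BLA reporter CHO cells | schedule = 4 h compound at 37 °C, 2 h substrate at RT | measured by = fluorescent BLA substrate, ex 405 nm, em 460/535 nm ratio | controls = 1 µM S1P reference | replication = primary once, confirmation triplicate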
# HTR1E agonist: 5-HT1E (human) receptor agonism; P28566; CHO 5-HT1E Ga15 NFAT-bla reporter, FRET; 0% DMSO wells, 100% control agonist wells; activation, % at 6 µM; 65,000 compounds, 0.69% hits; AID 574;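 active means activation above a set limit, the screen-wide mean activation plus 3 SD, cut at about 8.5% in these data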;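 further: 100% = positive control agonist at 1 µM giving full maximal response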
# 5-HT1A blocker: blocks the human serotonin 5-HT1a receptor; P08908; CHO 5-HT1a Ga15 NFAT-bla reporter, antagonist mode; inhibition, % at 10 µM; 62,000 compounds, 0.68% hits; AID 612;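 active means inhibition above the mean of all tested compounds plus 3 SD, cut at about 43% in these data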;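 further: receptor stimulated by 5-CT agonist at 100 nM near EC80; beta-lactamase reporter measured by ratiometric fluorescence of a cleavable substrate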
# * = called active by the depositor; . = no result shown.
SMILES,5HT1a ag,HTR1E antagonist,S1P3 ag,HTR1E agonist,5-HT1A blocker
O=C(CSc1nc(-c2ccc(F)cc2)cs1)N1CCN(C(=O)c2ccco2)CC1,-1,6,0,0,-7
CCCCC(c1nnnn1CC1CCCO1)N1CCN(c2nc3ccccc3s2)CC1 (stereo not given),-2,20,-1,10*,26
Cn1cc(CN2CCN(c3ccccc3)CC2)c2ccccc21,-3,-8,.,12*,13
CCOC(=O)Cn1c(=O)oc2cc(S(=O)(=O)Nc3ccc(N(CC)CC)cc3C)ccc21,1,12,0,0,5
N#CCSc1nc2scc(-c3cccs3)c2c(=O)n1CCc1ccccc1,0,-4,0,1,-33
CCCCOc1ccc(CN(C)c2ncnc(N)n2)cc1,0,32*,-6,0,.
O=C(NCc1ccco1)c1ccc2c(=O)n(Cc3ccco3)c(SCC(=O)N3CCCC3)nc2c1,1,0,.,0,-12
CC(C)N(C(=O)CSc1nnnn1C1CCCC1)C(C)C,-2,7,0,-1,11
CCN(CCCNC(=O)COc1cc(=O)n(C)c2ccccc12)c1cccc(C)c1,0,-12,0,24*,1
O=c1[nH]c2c(s1)C(c1ccco1)C1C3CCC(C3)C1S2 (stereo not given),0,5,.,0,12
COc1ccccc1OCC(O)Cn1c(=N)n(CCN2CCCCC2)c2ccccc21 (stereo not given),0,6,.,-1,71*
CCn1nc(C(=O)OCc2c(C)noc2C)c2ccccc2c1=O,-1,29*,-1,0,11
COc1ccc(-c2cc(N)n(S(=O)(=O)c3c(F)c(F)c(F)c(F)c3F)n2)cc1OC,0,33*,0,0,46*
Cc1nnc(SCC(=O)N2c3ccccc3Sc3ccccc32)n1N,-3,-7,2,0,4
Cn1c(N2CCOCC2)nc(-c2ccccc2)c1-c1ccccc1,2,-6,1,20*,0
Cc1ccc(-c2ccc(S(=O)(=O)N3CCN(C)CC3)cc2)cc1,0,-7,-1,0,-16
CCOc1cc2c(cc1OCC)C(c1cc(OC)c(O)c(OC)c1)NCC2 (stereo not given),-1,27,-1,0,-6
CC1CN(C2CCN(S(=O)(=O)c3ccccc3)CC2)CC(C)O1 (stereo not given),-1,52*,-4,-1,.
CCSc1nc(N2CCOCC2)c2c(c1C#N)CCCC2,8,4,4.7*,1,-15
O=C(CCN1C(=O)c2ccccc2C1=O)N1CCC(c2ccccc2)C1 (stereo not given),32*,-5,1,1,-6
CCOc1ccc(C(=O)Nc2cc(C)on2)cc1OCC,-3,10,-1,0,9
CCN(CC)CCCNC(CC(=O)O)C(=O)O (stereo not given),-4,1,-1,0,4
CC[C@@H](C)[C@H](NC(=O)OC(C)(C)C)c1nnc(S(=O)(=O)Cc2cc(C)ccc2C)o1,1,35*,-2,0,57*
CCCOc1cccc(C2C(C(=O)c3ccc(C)o3)=C(O)C(=O)N2CCCN(C)C)c1 (stereo not given),2,0,-3,0,.
COc1c(C)cc(Br)cc1C(=O)Nc1cccc(-c2nc3ncccc3o2)c1,66*,14,0,0,12
SMILES,5HT1a ag,HTR1E antagonist,S1P3 ag,HTR1E agonist,5-HT1A blocker
CCOC(=O)c1[nH]c(C)c(C)c1C,-4,-3,0,0,-1
CN(C(=O)c1cnccn1)c1nnc(-c2cccnc2)s1,-3,2,0,-1,0
COC(=O)c1ccc2c(=O)n(Cc3ccc4c(c3)OCO4)c(SCC(=O)N3CCCC3)nc2c1,96*,12,.,-5,5
CCOc1ccc(NC(=O)c2oc3ccccc3c2NC(=O)C2CC2)cc1,-1,17,-2,0,-12
O=C(Cn1c(=O)sc2ccccc21)Nc1ccccc1C(=O)O,-1,-9,.,0,0
CCCc1nc2ccccc2c2nc(N)nn12,-3,34*,0,1,-5
C=CCOn1c(=O)c(=O)n(OCc2ccccc2)c2ccccc21,-1,-6,0,3,-13
Cc1ccc2c(CSc3nc4ccccc4c(=O)n3CCCO)cc(=O)oc2c1,-1,33*,0,0,16
CC(NS(=O)(=O)c1ccccc1)C(=O)Nc1nccs1 (stereo not given),268*,6,0,0,-1
CCc1cc(=O)oc2cc(C)cc(O)c12,-2,-9,1,0,-5
Cc1nnc(SCC(=O)N2CCN(S(=O)(=O)c3ccc(Cl)cc3)CC2)n(N)c1=O,-1,2,0,24*,-9
CCCC(C(=O)NC1CCCC1)N(C(=O)Cn1nnc(-c2ccc(C)o2)n1)c1ccccc1OC (stereo not given),-3,-12,0,0,24
CC(C)OC(=O)c1cccnc1SCc1cc(=O)n2ccccc2n1,3,5,1,1,7
CCN1C(=O)c2ccccc2S(=O)c2ccc(C(=O)NC3CC3)cc21 (stereo not given),-1,-2,0,1,-1
CCOC(=O)C1=C(NC(=O)c2ccc(Br)o2)Nc2ccccc2N=C1,-3,12,-1,1,6
CCn1c(SCC(=O)NCC2CCCO2)nc2c(c1=O)SC(C)C2 (stereo not given),19*,-8,0,1,-10
CCCCn1c(=N)n(CC(O)COc2ccc(C)cc2)c2ccccc21 (stereo not given),-3,-3,-2,0,53*
Clc1ccccc1OCCCCN1CCCC1,-1,4,-1,15*,17
CC(=O)OCC(=O)c1ccc2ccn(C(C)=O)c2c1,-2,-5,0,0,2
CC1(C)CC(=O)c2cc(OCC(=O)NCc3cccnc3)ccc2O1,0,0,0,0,-5
COc1cc(OC)c(OC)cc1CNC1CCCCCC1,33*,18,-2,0,8
COC(=O)/C(=C1/Oc2cc(C)oc(=O)c2S1)C(F)(F)F,-1,78*,-9,0,.
Cc1cccc(N2CCN(C(=O)c3ccc(CS(=O)(=O)c4ccccc4C)o3)CC2C)c1 (stereo not given),1,40*,-2,0,46*
O=c1oc2c(CN3CCCCCC3)c(O)ccc2cc1-c1nc2ccccc2[nH]1,-1,30*,0,1,15
COc1ccc(-c2noc(C3CCCN(C(=O)c4ccccc4OC)C3)n2)cc1OC (stereo not given),0,-6,-1,1,7
C=CCOC(=O)c1sc(N2C(=O)c3oc4ccccc4c(=O)c3C2c2ccco2)nc1C (stereo not given),2,-3,0,1,-29
N#Cc1cccc(C(c2nnnn2CCc2ccccc2)N2CCN(C3CCCCC3)CC2)c1 (stereo not given),2,-4,0,0,-2
CCCn1c(=N)n(CC(O)COc2cccc(C)c2)c2ccccc21 (stereo not given),-2,-9,-1,0,37
COc1ccc2c(-c3ccccc3)cc3nnnn3c2c1,-1,30*,0,0,-3
